Published values from different studies.
Target: Serine/threonine-protein kinase Sgk3 (SGK3, Homo sapiens, UniProt Q96BR1)
Residues used in one study (Q96BR1 1-496): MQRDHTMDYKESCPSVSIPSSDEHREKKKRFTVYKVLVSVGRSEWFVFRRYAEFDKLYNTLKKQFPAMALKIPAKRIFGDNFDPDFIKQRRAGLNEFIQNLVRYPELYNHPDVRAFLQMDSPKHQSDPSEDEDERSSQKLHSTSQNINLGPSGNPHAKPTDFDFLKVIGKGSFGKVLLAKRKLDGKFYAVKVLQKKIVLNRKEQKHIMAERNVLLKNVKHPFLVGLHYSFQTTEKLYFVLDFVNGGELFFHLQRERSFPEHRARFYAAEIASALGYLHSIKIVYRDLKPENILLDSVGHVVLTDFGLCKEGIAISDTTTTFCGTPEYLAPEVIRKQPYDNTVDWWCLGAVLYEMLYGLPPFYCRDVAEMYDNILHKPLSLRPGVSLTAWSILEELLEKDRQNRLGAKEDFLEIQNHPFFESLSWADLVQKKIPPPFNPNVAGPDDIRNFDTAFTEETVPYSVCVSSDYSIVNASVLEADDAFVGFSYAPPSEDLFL

Compound	effect on	mode	method	tested at	measurement	result
Cc1nn(C)cc1-c1nc2c(N3CCN(Cc4ccc(Cl)cc4)CC3)c(Cl)cnc2[nH]1	binding		competition with immobilised ligand	1 µM	remaining binding	100%
COc1ncccc1-c1cnn2ccc(N3CCN(C(=O)OC(C)C)CC3)nc12	binding		competition with immobilised ligand	1 µM	remaining binding	100%
Cn1cc(-c2cc(F)cc(N3CCn4c(cc5c4CCCC5)C3=O)c2CO)cc(Nc2ccc(N3CCN(C4COC4)CC3)cn2)c1=O	enzyme activity	inhibitor		0.1 µM	inhibition	14%
Nc1ncc(-c2nc(N3CCOCC3)nc(N3CCOCC3)n2)c(C(F)F)n1	binding		competition with immobilised ligand	10 µM	remaining binding	44%
Cn1cncc1[C@](O)(COc1ccc(C#N)cc1-c1ccc(OC(F)(F)F)cc1)c1ccc(C#N)cc1	cell-free assay		competition with immobilised ligand	1 µM	remaining binding	100%
CC(C)(C)c1cc(C=C(C#N)C#N)cc(Br)c1O	enzyme activity	inhibitor		0.5 µM	remaining activity	97.7%
COc1cc(Nc2ncc(F)c(Nc3ccc4c(n3)NC(=O)C(C)(C)O4)n2)cc(OC)c1OC	binding			10 µM	inhibition	52%
Cn1cc(-c2cccc(N3CCc4c(sc5c4CC(C)(C)C5)C3=O)c2CO)cc(Nc2ccncn2)c1=O	enzyme activity	inhibitor		1 µM	inhibition	5%
O=c1[nH]c2ccccc2n1C1CCN(Cc2ccc(-c3[nH]c4cc5ncnc5cc4nc3-c3ccccc3)cc2)CC1	cell-free assay			0.5 µM	remaining signal	108%
